In the library only some 2.9% were active in any assay of this set; here they are far more common.
AI-2 QS modul – Vibrio harveyi AI-2 quorum sensing modulators, primary screen, JMH597 strain, luminescence/OD600 ratio; Vibrio harveyi JMH597 AI-2 luminescence/OD600 ratio, 9 h; stronger effect = lower value; strain lacks LuxN and CqsS sensors; 0 = neutral-control median; hit rate 0.4% among 300,000; AID 2094, 2009; activity change, % at 7.5 µM; in the data active means activity change below about -75%, passing the limit was not always enough; inconclusive means no clear call, values can overlap the other calls;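 further: luminescence divided by OD600 gain over 9 h not by final OD600 alone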
KLK7 zymogen act – proKLK7 zymogen activators, primary screen, biochemical, fluorescence intensity; purified proKLK7, EDANS-DABCYL substrate fluorescence; 100% is mature enzyme control, 0% vehicle; activation, % at 7 µM; hit rate 0.9% among 370,000; AID 652039, 2013;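 active means activation above the mean of all tested compounds plus 3 SD, computed per campaign excluding outliers beyond control limits, cut at about 13% in these data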
Runt-SMMHC FRET – inhibitors of RUNX1 Runt–CBFb-SMMHC binding, primary screen, biochemical, FRET, Cerulean-Runt, Venus-CBFb-SMMHC, uHTS | inhibition, % at 20 µM | Cerulean-Runt/Venus-CBFb-SMMHC FRET ratio 530/480, 1 h | hit rate 0.74% among 220,000;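 active means mean inhibition across duplicate retests at 20 µM reaching about 50%, limit read from the data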;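 further: 0% = DMSO wells and 100% = wells with excess untagged CBFb-SMMHC; inhibitors lower the FRET ratio by blocking Runt binding to CBFb-SMMHC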
Target sequence (Q01196 whole entry, looked up): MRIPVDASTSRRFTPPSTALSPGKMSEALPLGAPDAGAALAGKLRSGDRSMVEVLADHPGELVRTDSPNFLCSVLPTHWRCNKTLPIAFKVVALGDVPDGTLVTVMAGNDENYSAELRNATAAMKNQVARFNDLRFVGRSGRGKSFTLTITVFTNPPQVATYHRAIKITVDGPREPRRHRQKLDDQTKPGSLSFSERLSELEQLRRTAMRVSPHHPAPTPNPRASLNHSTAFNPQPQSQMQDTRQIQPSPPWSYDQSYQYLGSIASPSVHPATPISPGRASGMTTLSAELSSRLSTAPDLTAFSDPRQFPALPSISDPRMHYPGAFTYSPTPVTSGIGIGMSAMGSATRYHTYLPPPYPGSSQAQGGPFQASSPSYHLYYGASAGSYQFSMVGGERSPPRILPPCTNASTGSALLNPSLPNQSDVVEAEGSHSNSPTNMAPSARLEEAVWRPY
Target sequence (Q13951 whole entry, looked up): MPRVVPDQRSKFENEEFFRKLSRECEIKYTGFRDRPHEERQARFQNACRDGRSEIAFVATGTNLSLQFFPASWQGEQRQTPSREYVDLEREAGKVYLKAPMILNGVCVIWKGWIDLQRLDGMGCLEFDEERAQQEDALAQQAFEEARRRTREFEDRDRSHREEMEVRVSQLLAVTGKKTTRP
Wee1 stabilizer – Wee1 degradation inhibitors, primary screen, cell-based, HeLa, Wee1K328M-luciferase, luminescence; HeLa Luc-Wee1K328M stability; 100% = proteasome inhibitor MG132 effect; AID 1321, 2008; reporter increase, % at 5 µM; hit rate 1.2% among 220,000; Wee1-like protein kinase (Homo sapiens), P30291;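 active means activation above the mean of all tested compounds plus 3 SD, set per screening run, cut at about 8.8% in these data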;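 further: cells exposed to compound for 20 h before luminescence read; 0% = DMSO alone and 100% = MG132 at 30 µM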
RanGTP-Imp inh – inhibitors of RanGTP-importin-beta interaction, primary screen, biochemical, FRET, CFP-Ran, YFP-importin-beta, homogeneous; Ran GTPase (GTP-bound) - importin-beta complex; cell-free CFP-Ran/YFP-importin-beta FRET ratio; inhibition, % (concentration not given with the values); hit rate 1.1% among 300,000; AID 2216, 2009;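 active means more than half of the replicate wells show a fall in the fluorescence ratio signal beyond about 16%, limit read from the data, passing the limit was not always enough; inconclusive means exactly half of the replicate wells pass the set limit; inactive means fewer than half of replicates pass the limit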;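 further: 0% = DMSO wells and 100% = Ran loaded with GDP instead of GTP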
Runt-CBFb FRET – inhibitors of RUNX1 Runt–CBFb binding, primary screen, biochemical, FRET, Cerulean-Runt, Venus-CBFb, uHTS; inhibition, % at 20 µM; hit rate 0.46% among 220,000; AID 1496, 2009; Runt-related transcription factor 1 (Homo sapiens) + Core-binding factor subunit beta …; Cerulean-Runt/Venus-CBFb FRET ratio 530/480, 1 h;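 active means inhibition over about 50% at 20 µM in the single-dose screen, limit read from the data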;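 further: 0% = DMSO wells and 100% = excess unlabeled CBFb competitor control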
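Reagent – Venus-CBFb binding partner, 100 nM · Assay system – Cerulean-tagged RUNX1 Runt domain (FRET donor) fusion protein · Input – 100 nM per protein · Incubation – two 1 h room-temperature incubations shielded from light · Measured by – FRET fluorescence · Medium – Tris buffer pH 7.5 with salts and BSA · Benchmarks – unlabeled CBFb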
The depositor's hits bear a star.

Results for Clc1ccccc1OCc1nc(-c2ccc(Br)o2)no1 ?
AI-2 QS modul: -61; KLK7 zymogen act: 0; Runt-SMMHC FRET: -1; Wee1 stabilizer: 0; RanGTP-Imp inh: 0; Runt-CBFb FRET: -2

How did Cc1c(S(=O)(=O)Nc2ccc(Oc3ccccc3)cc2)c(=O)n(C)c(=O)n1C do in these assays?
AI-2 QS modul: 17; KLK7 zymogen act: 1; RanGTP-Imp inh: -2

How did CCOc1ccc(C(=O)NC(=S)Nc2cccc(S(=O)(=O)NC3=NCCC3)c2)cc1 do in these assays?
AI-2 QS modul: 6; KLK7 zymogen act: 0; Runt-SMMHC FRET: 5; Wee1 stabilizer: 9.5*; RanGTP-Imp inh: 0; Runt-CBFb FRET: 4

How did C=C1c2cc(C)c(C)cc2NC(=O)N1c1ccccc1 do in these assays?
AI-2 QS modul: 5; KLK7 zymogen act: 0; Runt-SMMHC FRET: 60*; Wee1 stabilizer: 1; RanGTP-Imp inh: 0; Runt-CBFb FRET: 3

What do the screens show for `CCCN(CCC)CCCNC(=O)c1cc2cc3ccc(OC)cc3nc2o1`?
AI-2 QS modul: 15; KLK7 zymogen act: 61*; Runt-SMMHC FRET: 4; Wee1 stabilizer: -2; RanGTP-Imp inh: 1; Runt-CBFb FRET: 0

How did O=C(Nc1ccccc1)Nc1ccc(Br)cc1F do in these assays?
AI-2 QS modul: 12; KLK7 zymogen act: 0; Runt-SMMHC FRET: 3; Wee1 stabilizer: 2; RanGTP-Imp inh: 0; Runt-CBFb FRET: 2

Results for Cc1cccc(C(=O)n2c(=S)nc3cc(C)ccn32)c1 ?
AI-2 QS modul: -1; KLK7 zymogen act: 0; Runt-SMMHC FRET: -5; Wee1 stabilizer: 3; RanGTP-Imp inh: 0; Runt-CBFb FRET: 14

What do the screens show for `S=C(NCCc1ccccn1)Nc1cccc(Cl)c1`?
AI-2 QS modul: 1; KLK7 zymogen act: 0; Runt-SMMHC FRET: 3; Wee1 stabilizer: 5; RanGTP-Imp inh: 2; Runt-CBFb FRET: -2

How did CCOC(=O)c1ccc(NC(=O)Nc2ccc3c(c2)OCCO3)cc1 do in these assays?
AI-2 QS modul: 4; KLK7 zymogen act: 0; Runt-SMMHC FRET: -3; Wee1 stabilizer: -3; RanGTP-Imp inh: 6; Runt-CBFb FRET: 0

Results for CN(Cc1nccn1C)C(=O)c1cc(COc2cccc(C(F)(F)F)c2)on1 ?
AI-2 QS modul: 20; KLK7 zymogen act: 0; RanGTP-Imp inh: 5

Results for Cc1cc(OCC(=O)NCCN2CCOCC2)cc(C)c1Br ?
AI-2 QS modul: 0; KLK7 zymogen act: -1; Runt-SMMHC FRET: -2; Wee1 stabilizer: 1; RanGTP-Imp inh: -4; Runt-CBFb FRET: -2

What do the screens show for `COc1ccc(S(=O)(=O)Nc2cc(C(C)C)c(O)cc2C)cc1`?
AI-2 QS modul: 15; KLK7 zymogen act: 0; Runt-SMMHC FRET: -1; Wee1 stabilizer: -2; RanGTP-Imp inh: -1; Runt-CBFb FRET: -1

Results for COc1ccc(NC(=O)c2nc[nH]c2C(=O)N2CCN(C(=O)OC(C)(C)C)CC2)cc1 ?
AI-2 QS modul: -4; KLK7 zymogen act: 0; Runt-SMMHC FRET: 0; RanGTP-Imp inh: 25*; Runt-CBFb FRET: 0

What do the screens show for `Cc1ccccc1-c1cc2nc(Oc3ccc4c(c3)OCO4)n(C)c(=O)c2s1`?
KLK7 zymogen act: 0

Results for Cc1cc(C)n2c(=S)[nH]nc2n1 ?
AI-2 QS modul: 30; KLK7 zymogen act: 0; Runt-SMMHC FRET: 59*; Wee1 stabilizer: -4; RanGTP-Imp inh: 1; Runt-CBFb FRET: 11

Results for O=C(COC(=O)Cn1cnc2ccccc21)Nc1cc(S(=O)(=O)N2CCOCC2)ccc1Cl ?
AI-2 QS modul: 13; KLK7 zymogen act: 0; Runt-SMMHC FRET: -1; Wee1 stabilizer: 0; RanGTP-Imp inh: 2; Runt-CBFb FRET: 2

What do the screens show for `COc1ccc(-c2nc(SC)n(C)c(=O)c2C#N)cc1OC`?
AI-2 QS modul: 23; KLK7 zymogen act: 1; Runt-SMMHC FRET: -6; Wee1 stabilizer: 1; RanGTP-Imp inh: -4; Runt-CBFb FRET: 2

How did Cc1cccn2c(=O)c3cc(C(=O)NC4CCCC4)c(=N)n(C4CCCCC4)c3nc12 do in these assays?
AI-2 QS modul: 2; KLK7 zymogen act: -7; RanGTP-Imp inh: 175*

How did O=C(CCCN1C(=O)c2ccccc2C1=O)Oc1ccc(F)cc1 do in these assays?
AI-2 QS modul: 12; KLK7 zymogen act: 0; Runt-SMMHC FRET: 3; Wee1 stabilizer: 5; RanGTP-Imp inh: -1; Runt-CBFb FRET: -1

What do the screens show for `CC1(C(=O)N2Cc3ccccc3C2)CCN1C(=O)C1(c2ccccc2)CC1` (configuration not stated)?
KLK7 zymogen act: 0

How did Cc1cc(C(=O)OCC(=O)Nc2cc(S(=O)(=O)N3CCOCC3)ccc2Cl)c(C)o1 do in these assays?
AI-2 QS modul: 26; KLK7 zymogen act: 0; Runt-SMMHC FRET: 0; Wee1 stabilizer: -3; RanGTP-Imp inh: 6; Runt-CBFb FRET: 0

Results for NC(N)=NC(=S)Nc1ccc(Cl)cc1 ?
AI-2 QS modul: -7; KLK7 zymogen act: 0; Runt-SMMHC FRET: -3; Wee1 stabilizer: -1; RanGTP-Imp inh: 4; Runt-CBFb FRET: -1

What do the screens show for `O=C(NCC[C@@H]1CC[C@@H](NS(=O)(=O)Cc2ccccc2)[C@@H](CO)O1)C1CC1`?
KLK7 zymogen act: 0

What do the screens show for `CCc1cc2c(CN(C)Cc3ccccc3F)cc(=O)oc2cc1O`?
AI-2 QS modul: 9; KLK7 zymogen act: -119; RanGTP-Imp inh: 54*

How did Cn1c(=O)oc2cc(S(=O)(=O)NCCC(=O)N3CCN(c4ccccc4)CC3)ccc21 do in these assays?
AI-2 QS modul: 1; KLK7 zymogen act: 0; RanGTP-Imp inh: -1

How did Cc1ccc(S(=O)(=O)N(C)C)cc1-n1c(SCC(=O)Nc2ccc(F)cc2Cl)nc2ccccc2c1=O do in these assays?
AI-2 QS modul: 13; KLK7 zymogen act: -1; Runt-SMMHC FRET: 3; Wee1 stabilizer: 8.9*; RanGTP-Imp inh: 0; Runt-CBFb FRET: -4

How did COc1ccc2nccc(/C=C/c3ccnc4ccc(OC)cc34)c2c1 do in these assays?
AI-2 QS modul: 14; KLK7 zymogen act: -53; Runt-SMMHC FRET: 82*; Wee1 stabilizer: -3; RanGTP-Imp inh: 61*; Runt-CBFb FRET: 0

Results for Cc1nn(-c2ccccc2)c2c1C(c1ccc(Br)s1)C(C#N)=C(N)O2 (configuration not stated) ?
Runt-SMMHC FRET: 5; Wee1 stabilizer: 9.1*; Runt-CBFb FRET: 14

Results for c1ccc(-n2cnc3cc(NCc4cccs4)ccc32)cc1 ?
AI-2 QS modul: -18; KLK7 zymogen act: 0; Runt-SMMHC FRET: 2; Wee1 stabilizer: -2; RanGTP-Imp inh: inconclusive; Runt-CBFb FRET: -1

Source: PubChem BioAssay (several laboratories)
